Results as given in ChEMBL document CHEMBL1138322 (J Med Chem, 2007).
The source made the active and inactive calls. No cut-off for these calls is given here.

Columns and labels:
[1] = test system: Mus musculus; test: Drug level in mouse at 10 mg/kg, po; details: read-out: Activity, in vivo
[2] = test system: Mus musculus; test: Reduction of plasma free fatty acid levels in po dosed mouse after 15 mins; assay type: functional, organism-based; details: for ED50: po
In short: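 Mice dosed orally. Plasma free fatty acids and plasma compound level both measured at 15 min post-dosing.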

[3] = Plasma concentration in mouse at 3 mg/kg, ip after 5 mins
[4] = molecular target: T1, Cytochrome P450 2C8 (Homo sapiens, UniProt P10632); test: Inhibition of CYP2C8 in human liver microsomes; assay type: ADME, Microsome
T1 sequence (P10632 whole entry): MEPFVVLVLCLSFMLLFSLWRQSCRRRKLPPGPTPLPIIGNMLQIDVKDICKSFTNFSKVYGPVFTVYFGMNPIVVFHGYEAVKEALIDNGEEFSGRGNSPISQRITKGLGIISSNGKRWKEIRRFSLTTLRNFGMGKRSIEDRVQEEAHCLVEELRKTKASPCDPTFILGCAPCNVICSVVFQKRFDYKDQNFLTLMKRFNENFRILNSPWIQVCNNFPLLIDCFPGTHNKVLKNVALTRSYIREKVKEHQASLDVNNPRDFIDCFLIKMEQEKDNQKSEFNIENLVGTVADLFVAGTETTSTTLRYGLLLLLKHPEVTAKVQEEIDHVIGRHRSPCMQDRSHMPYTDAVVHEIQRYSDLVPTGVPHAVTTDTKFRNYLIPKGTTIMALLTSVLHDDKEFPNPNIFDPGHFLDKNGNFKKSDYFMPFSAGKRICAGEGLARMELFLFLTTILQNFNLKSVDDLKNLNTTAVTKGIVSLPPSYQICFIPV
In short: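 Human liver microsome CYP2C8 inhibition with taxol as substrate and montelukast as positive control; IC50 reported.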

[5] = molecular target: Cytochrome P450 2C9 (Homo sapiens, UniProt P11712); test: Inhibition of CYP2C9 in human liver microsomes; assay type: ADME, Microsome
[6] = Oral bioavailability in mouse at 2 mg/kg, po; assay type: ADME, organism-based; details: in vivo
In short: (§1)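 Mouse PK. Intravenous dose 1 mg/kg and oral dose 2 mg/kg, both given in DMSO/PEG400/water (5:40:55 v:v:v).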

[7] = Clearance in mouse at 1 mg/kg, iv or 2 mg/kg, po; assay type: ADME, organism-based; details: in vivo; in short: as §1
[8] = Volume of distribution at steady state in mouse at 1 mg/kg, iv or 2 mg/kg, po; assay type: ADME, organism-based; details: in vivo, read-out: Vdss; in short: as §1
[9] = Cmax in mouse at 1 mg/kg, iv or 2 mg/kg, po; assay type: ADME, organism-based; details: in vivo; in short: as §1
[10] = Half life in mouse at 1 mg/kg, iv or 2 mg/kg, po; assay type: ADME, organism-based; details: in vivo; in short: as §1
[11] = test system: Adipocyte; test: Inhibition of lipolysis in human adipocytes; assay type: functional, cell-based
In short: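 Inhibition of lipolysis in human adipocytes, read as reduction of free fatty acid release.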

[12] = molecular target: T2, Hydroxycarboxylic acid receptor 2 (Mus musculus, UniProt Q9EP66); test: Displacement of [3H]niacin from mouse GPR109A
[13] = molecular target: T2, Hydroxycarboxylic acid receptor 2; test: Agonist activity at mouse GPR109A by [35S]GTP-gamma-S binding assay; assay type: functional
[14] = test system: Mus musculus; test: Vasodilation effect in mouse ear at 100 mg/kg, ip; assay type: functional, organism-based; parameters: dose 100 mg/kg
In short: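 Flushing model in mice. Compound given i.p. in 5% DMSO/40% PEG400/55% water. Vasodilation read as the change in ear blood perfusion by laser Doppler flowmetry.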

[15] = Plasma concentration in mouse at 100 mg/kg, ip after 15 mins; assay type: ADME, organism-based; parameters: dose 100 mg/kg, route intraperitoneal
In short: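 After an i.p. dose in the mouse ear vasodilation study, plasma compound level measured at 15 min post-dose.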

[16] = Therapeutic index, ratio of vasodilating effect to IC50 for FFA reduction in mouse; assay type: organism-based; details: in vivo
In short: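 Mouse ear vasodilation (flushing) measured as the change in blood perfusion by laser Doppler flowmetry after i.p. dosing in 5% DMSO/40% PEG400/55% water, with plasma drug level taken post-dose. Plasma FFA reduction was measured after p.o. dosing, with compound and FFA plasma levels at 15 min. TI = minimum plasma level inducing flushing ÷ in vivo IC50 for FFA reduction.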

Cytochrome P450 2C9, sequence (P11712 whole entry): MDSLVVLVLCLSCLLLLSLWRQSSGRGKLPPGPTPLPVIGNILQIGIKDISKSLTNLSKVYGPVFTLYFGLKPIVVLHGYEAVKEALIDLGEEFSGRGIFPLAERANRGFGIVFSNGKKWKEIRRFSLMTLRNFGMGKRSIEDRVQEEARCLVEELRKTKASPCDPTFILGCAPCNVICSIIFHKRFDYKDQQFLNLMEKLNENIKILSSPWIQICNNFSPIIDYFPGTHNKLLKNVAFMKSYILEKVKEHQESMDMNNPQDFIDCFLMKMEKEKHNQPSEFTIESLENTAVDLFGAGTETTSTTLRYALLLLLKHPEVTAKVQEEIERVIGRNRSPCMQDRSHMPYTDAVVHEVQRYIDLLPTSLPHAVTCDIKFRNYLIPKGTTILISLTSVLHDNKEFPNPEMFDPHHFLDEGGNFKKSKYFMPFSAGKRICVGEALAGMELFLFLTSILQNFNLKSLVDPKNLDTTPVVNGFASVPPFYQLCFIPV
T2 sequence (Q9EP66 whole entry): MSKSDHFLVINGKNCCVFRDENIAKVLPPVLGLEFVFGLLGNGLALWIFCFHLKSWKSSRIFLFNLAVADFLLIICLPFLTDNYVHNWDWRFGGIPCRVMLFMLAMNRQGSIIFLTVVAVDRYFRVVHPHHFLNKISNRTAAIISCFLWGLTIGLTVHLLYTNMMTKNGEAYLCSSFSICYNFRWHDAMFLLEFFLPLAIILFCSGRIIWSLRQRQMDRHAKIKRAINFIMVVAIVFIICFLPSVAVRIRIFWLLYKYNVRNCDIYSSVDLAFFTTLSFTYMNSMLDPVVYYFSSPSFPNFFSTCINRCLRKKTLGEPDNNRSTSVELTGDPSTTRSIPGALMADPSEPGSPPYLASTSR

Structure (SMILES) | concentration [1] [nM] | concentration at 5 min [3] [nM] | IC50 [4] [µM] | IC50 [5] [µM] | bioavailability [6] [%] | clearance [7] [mL/min/kg] | Vd [8] [L/kg] | Cmax [9] [nM] | half-life [10] [h] | IC50 [11] [µM] | IC50 [12] [µM] | EC50 [13] [µM] | IC50 [2] [µM] | concentration at […] [15] [nM] | ED50 [2] [mg/kg] | Activity [14] | selectivity ratio [16]
O=C(O)c1cccnc1 [NIACIN] | 20000 | 18000 | – | – | – | – | – | – | – | – | – | – | – | – | 8 | – | –
O=C(CCc1ccc(-c2ccc(O)cc2Cl)cc1)Nc1ccccc1C(=O)O | – | – | < 0.4 | < 0.4 | 5 | 18 | 0.35 | 960 | 2 | – | – | – | – | – | – | – | –
O=C(CCc1nc(-c2ccc(O)cn2)no1)Nc1ccccc1C(=O)O | – | – | > 100 | > 100 | – | – | – | – | – | 0.005 | – | – | – | – | – | – | –
O=C(CCc1nc(-c2ccc(O)cc2)no1)Nc1ccccc1C(=O)O | – | – | – | – | 6 | 34 | 1.66 | 120 | 1.3 | 0.03 | 0.46 | 1.6 | 6.9 | 490000 | 9 | inactive | > 70
O=C(CCc1cnc(-c2ccc(O)cn2)s1)Nc1ccccc1C(=O)O | – | – | 20.3 | 5.7 | 27 | 8.5 | 0.62 | 520 | 2.2 | – | – | – | – | – | – | – | –

More lines, main results first:

concentration [1] [nM] | concentration at 5 min [3] [nM] | IC50 [4] [µM] | IC50 [5] [µM] | bioavailability [6] [%] | clearance [7] [mL/min/kg] | Vd [8] [L/kg] | Cmax [9] [nM] | half-life [10] [h] | IC50 [11] [µM] | IC50 [12] [µM] | EC50 [13] [µM] | IC50 [2] [µM] | concentration at […] [15] [nM] | Structure (SMILES) | ED50 [2] [mg/kg] | Activity [14] | selectivity ratio [16]
– | – | 1.2 | 2.8 | 37 | 7.3 | 0.37 | 2100 | 1.6 | – | – | – | – | – | O=C(CCc1cnc(-c2ccc(O)cc2Cl)s1)Nc1ccccc1C(=O)O | – | – | –
– | – | 8.9 | 1.6 | 57 | 0.38 | 0.11 | 5000 | 5.3 | – | – | – | – | – | O=C(CCc1ccc(-c2ccc(O)cn2)cc1)Nc1ccccc1C(=O)O | – | – | –
– | – | 9.3 | 4.2 | – | – | – | – | – | – | – | – | – | – | O=C(CCc1ncc(-c2ccc(O)cn2)s1)Nc1ccccc1C(=O)O | – | – | –
– | – | 19 | 15 | 2.5 | 26 | 0.88 | 30 | 1.1 | 0.04 | – | – | – | – | Cc1c(CCC(=O)Nc2ccccc2C(=O)O)cnn1-c1ccc(O)cc1 | – | – | –
